Assay results published in article PMC8144669 (The Journal of Biological Chemistry, 2021).
Each block holds one molecule with its values, some of them ahead of it.

Tests used:
Type in all cases: biochemical
[1] = molecular target: T1, M3RA (MLL3SET-RBBP5AS-ABM-ASH2LSPRY) (Homo sapiens, UniProt Q8NEZ4); assay: Continuous enzyme-coupled methylation assay, M3RA
[2] = molecular target: T1, M3RA (MLL3SET-RBBP5AS-ABM-ASH2LSPRY); assay: Mass-spectrometry-based
How it was run: (§1)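 Enzyme (E. coli-expressed SET–RBBP5–ASH2L ternary complex) was preincubated 15 min with 0, 50 or 100 μM AdoHcy. […] Samples taken every 30 s were quenched with TFA (0.5% final) and chilled to 4 °C. Monomethylated peptide was measured by MALDI-TOF in a CHCA matrix. Data were analysed by Lineweaver–Burk plots and nonlinear fits to competitive, noncompetitive and uncompetitive models, choosing the best coefficient of determination and lowest error.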

[3] = molecular target: T2, M4RA (MLL4SET-RBBP5AS-ABM-ASH2LSPRY) (Homo sapiens, UniProt O14686); assay: Mass-spectrometry-based
T2 sequence (Q15291 330-360 partner limits assumed, one chain of several): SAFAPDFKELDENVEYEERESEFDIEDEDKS
T2 sequence (Q9UBL3 380-599 partner limits assumed, one chain of several): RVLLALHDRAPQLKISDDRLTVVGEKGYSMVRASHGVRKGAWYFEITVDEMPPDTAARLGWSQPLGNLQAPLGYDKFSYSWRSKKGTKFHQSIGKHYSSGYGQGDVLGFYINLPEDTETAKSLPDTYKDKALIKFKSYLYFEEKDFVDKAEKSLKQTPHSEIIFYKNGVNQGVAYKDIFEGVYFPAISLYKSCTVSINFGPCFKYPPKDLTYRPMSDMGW
How it was run: as §1

[4] = molecular target: T2, M4RA (MLL4SET-RBBP5AS-ABM-ASH2LSPRY); assay: Continuous enzyme-coupled methylation assay, M4RA
[5] = substrate: C[S+](CC[C@H](N)C(=O)[O-])C[C@H]1O[C@@H](n2cnc3c(N)ncnc32)[C@H](O)[C@@H]1O; assay: Continuous enzyme-coupled methylation assay, M4RA; details: other: H3P20 fixed at 1600 μM; pH 8.0; 30.0 °C
[6] = substrate: C[S+](CC[C@H](N)C(=O)[O-])C[C@H]1O[C@@H](n2cnc3c(N)ncnc32)[C@H](O)[C@@H]1O; assay: Continuous enzyme-coupled methylation assay, M3RA; details: other: H3P20 fixed at 1600 μM; pH 8.0; 30.0 °C
[7] = Ki, varied AdoMet, global fit to Competitive model (Model Fit: Competitive)
[8] = varied substrate AdoMet, H3P20 constant 400 μM
[9] = varied substrate H3P20, AdoMet constant 200 μM

T1 sequence (Q15291 330-360 partner limits assumed, one chain of several): as the sequence (Q15291 330-360 partner limits assumed, one chain of several) above
T1 sequence (Q9UBL3 380-599 partner limits assumed, one chain of several): as the sequence (Q9UBL3 380-599 partner limits assumed, one chain of several) above

Molecule: M3RA: ternary complex of MLL3 SET domain, RBBP5AS-ABM and ASH2LSPRY
kcat ([1]; from secondary plots): 0.108 ± 0.00783 s⁻¹

Ki [2, 7]: 4.19 µM
Inhibition pattern [2, 8]: Competitive
Inhibition pattern [2, 9]: Noncompetitive
Ki [3, 7]: 11.2 µM
Inhibition pattern [3, 8]: Competitive
Inhibition pattern [3, 9]: Noncompetitive
Molecule: Nc1ncnc2c1ncn2[C@@H]1O[C@H](CSCC[C@H](N)C(=O)O)[C@@H](O)[C@H]1O [AdoHcy, S-adenosylhomocysteine]

Inhibition pattern [1, 8]: Competitive
Inhibition pattern [1, 9]: Noncompetitive
Inhibition pattern [4, 8]: Competitive
Inhibition pattern [4, 9]: Noncompetitive
Molecule: Nc1ncnc2c1ncn2[C@@H]1O[C@H](C[C@@H](N)CC[C@H](N)C(=O)O)[C@@H](O)[C@H]1O [Sinefungin]

Molecule: M4RA: ternary complex of MLL4 SET domain, RBBP5AS-ABM and ASH2LSPRY
kcat ([4]; from secondary plots): 0.108 ± 0.00533 s⁻¹

Kd [1]: 4.29 ± 0.44 µM
KBA ([1]; from secondary plots, Michaelis constant for formation of EAB from A to EB): 27.23 ± 3.05 µM
Kd [4]: 10.3 ± 0.46 µM
Molecule: C[S+](CC[C@H](N)C(=O)[O-])C[C@H]1O[C@@H](n2cnc3c(N)ncnc32)[C@H](O)[C@@H]1O (stereo partly shown) [AdoMet, S-adenosylmethionine]

B1: M4RA (MLL4SET-RBBP5AS-ABM-ASH2LSPRY) (Homo sapiens) (protein)
chain: NNVYLARSRIQGLGLYAAKDLEKHTMVIEYIGTIIRNEVANRREKIYEEQNRGIYMFRINNEHVIDATLTGGPARYINHSCAPNCVAEVVTFDKEDKIIIISSRRIPKGEELTYDYQ
Km [5]: 6.9 ± 0.4 µM
kcat [5]: 0.08 ± 0.0017 s⁻¹

B2: M3RA (MLL3SET-RBBP5AS-ABM-ASH2LSPRY) (Homo sapiens) (protein)
chain: SNVYLARSRIQGLGLYAARDIEKHTMVIEYIGTIIRNEVANRKEKLYESQNRGVYMFRMDNDHVIDATLTGGPARYINHSCAPNCVAEVVTFERGHKIIISSSRRIQKGEELCYDYK
Km [6]: 20.0 ± 1.5 µM
kcat [6]: 0.0833 ± 0.0017 s⁻¹
